Experiments:
Dipeptidyl peptidase 4 [1] = biological target: T1, Dipeptidyl peptidase 4 (Homo sapiens, UniProt P27487); experiment: Inhibitory concentration against human dipeptidylpeptidase 4
Target sequence in this assay (P27487 whole entry): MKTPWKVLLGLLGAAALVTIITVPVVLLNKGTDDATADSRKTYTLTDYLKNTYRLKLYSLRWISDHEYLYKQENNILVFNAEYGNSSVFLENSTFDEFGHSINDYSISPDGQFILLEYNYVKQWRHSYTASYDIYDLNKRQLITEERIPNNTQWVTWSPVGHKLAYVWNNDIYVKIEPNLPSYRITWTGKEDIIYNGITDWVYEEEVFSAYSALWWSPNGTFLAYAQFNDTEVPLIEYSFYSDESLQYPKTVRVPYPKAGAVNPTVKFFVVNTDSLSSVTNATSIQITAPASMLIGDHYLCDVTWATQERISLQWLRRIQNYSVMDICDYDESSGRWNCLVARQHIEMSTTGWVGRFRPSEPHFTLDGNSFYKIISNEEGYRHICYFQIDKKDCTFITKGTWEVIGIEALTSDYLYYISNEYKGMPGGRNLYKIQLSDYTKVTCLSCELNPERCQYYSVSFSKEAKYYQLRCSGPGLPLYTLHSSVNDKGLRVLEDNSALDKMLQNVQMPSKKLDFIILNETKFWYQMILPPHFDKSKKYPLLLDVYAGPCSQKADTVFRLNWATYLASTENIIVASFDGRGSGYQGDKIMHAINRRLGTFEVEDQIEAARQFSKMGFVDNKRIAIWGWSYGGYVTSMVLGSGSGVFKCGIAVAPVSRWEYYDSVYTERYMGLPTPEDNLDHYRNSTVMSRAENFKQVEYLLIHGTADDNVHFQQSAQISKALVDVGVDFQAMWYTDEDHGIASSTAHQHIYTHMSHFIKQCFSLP

Dipeptidyl peptidase 2 = Dipeptidyl peptidase 2 (Homo sapiens, UniProt Q9UHL4); experiment: Inhibitory concentration against human dipeptidylpeptidase 7
Prolyl endopeptidase FAP = biological target: T2, Prolyl endopeptidase FAP (Homo sapiens, UniProt Q12884); experiment: Inhibitory concentration against human fibroblast activation protein alpha; ni = no inhibition at 33 uM concentration
T2 sequence (Q12884 whole entry): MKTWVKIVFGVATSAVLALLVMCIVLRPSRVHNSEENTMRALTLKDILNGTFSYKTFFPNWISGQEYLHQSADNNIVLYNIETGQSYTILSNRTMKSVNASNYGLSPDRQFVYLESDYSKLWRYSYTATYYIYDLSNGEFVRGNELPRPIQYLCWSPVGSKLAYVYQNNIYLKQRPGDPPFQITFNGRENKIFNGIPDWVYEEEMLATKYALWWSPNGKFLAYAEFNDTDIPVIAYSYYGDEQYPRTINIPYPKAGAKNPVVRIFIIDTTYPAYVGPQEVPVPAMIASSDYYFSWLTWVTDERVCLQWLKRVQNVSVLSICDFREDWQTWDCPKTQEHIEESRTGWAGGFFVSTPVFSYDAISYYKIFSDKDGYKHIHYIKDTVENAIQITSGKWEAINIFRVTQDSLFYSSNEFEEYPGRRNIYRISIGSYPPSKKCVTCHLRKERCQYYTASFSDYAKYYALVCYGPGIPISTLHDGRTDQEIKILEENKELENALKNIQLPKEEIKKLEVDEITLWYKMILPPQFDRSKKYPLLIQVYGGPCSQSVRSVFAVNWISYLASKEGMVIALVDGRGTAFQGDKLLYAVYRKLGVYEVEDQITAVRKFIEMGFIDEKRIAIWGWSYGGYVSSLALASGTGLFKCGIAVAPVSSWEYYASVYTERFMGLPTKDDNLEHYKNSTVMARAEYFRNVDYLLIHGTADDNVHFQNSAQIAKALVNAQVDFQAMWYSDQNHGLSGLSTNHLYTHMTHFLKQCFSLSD

Dipeptidyl peptidase 4 [2] = biological target: T1, Dipeptidyl peptidase 4
Target sequence in this assay (P27487 whole entry): as the sequence (P27487 whole entry) above

Dipeptidyl peptidase 9 [3] = biological target: T3, Dipeptidyl peptidase 9 (Homo sapiens, UniProt Q86TI2); experiment: Inhibitory concentration against human dipeptidylpeptidase 9 using FP-TAMRA incubated for 30 min; ni = no inhibition at 20 uM concentration
Procedure, shortened: (§1)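 DPP8 and DPP9 from MDA-MB-435 cell lysate. Compounds dissolved in 50% DMSO/50 mM glycine buffer pH 2.5 (final DMSO 1% v/v), serially diluted into lysate, FP-TAMRA activity-based probe labeling, 30 min, quenched with loading buffer. Labeled enzyme resolved by SDS–PAGE, TAMRA fluorescence read by flatbed gel scanner. Duplicates; activity as % of enzyme-alone control, IC50 from Hill fit.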
Target sequence in this assay (Q86TI2 whole entry): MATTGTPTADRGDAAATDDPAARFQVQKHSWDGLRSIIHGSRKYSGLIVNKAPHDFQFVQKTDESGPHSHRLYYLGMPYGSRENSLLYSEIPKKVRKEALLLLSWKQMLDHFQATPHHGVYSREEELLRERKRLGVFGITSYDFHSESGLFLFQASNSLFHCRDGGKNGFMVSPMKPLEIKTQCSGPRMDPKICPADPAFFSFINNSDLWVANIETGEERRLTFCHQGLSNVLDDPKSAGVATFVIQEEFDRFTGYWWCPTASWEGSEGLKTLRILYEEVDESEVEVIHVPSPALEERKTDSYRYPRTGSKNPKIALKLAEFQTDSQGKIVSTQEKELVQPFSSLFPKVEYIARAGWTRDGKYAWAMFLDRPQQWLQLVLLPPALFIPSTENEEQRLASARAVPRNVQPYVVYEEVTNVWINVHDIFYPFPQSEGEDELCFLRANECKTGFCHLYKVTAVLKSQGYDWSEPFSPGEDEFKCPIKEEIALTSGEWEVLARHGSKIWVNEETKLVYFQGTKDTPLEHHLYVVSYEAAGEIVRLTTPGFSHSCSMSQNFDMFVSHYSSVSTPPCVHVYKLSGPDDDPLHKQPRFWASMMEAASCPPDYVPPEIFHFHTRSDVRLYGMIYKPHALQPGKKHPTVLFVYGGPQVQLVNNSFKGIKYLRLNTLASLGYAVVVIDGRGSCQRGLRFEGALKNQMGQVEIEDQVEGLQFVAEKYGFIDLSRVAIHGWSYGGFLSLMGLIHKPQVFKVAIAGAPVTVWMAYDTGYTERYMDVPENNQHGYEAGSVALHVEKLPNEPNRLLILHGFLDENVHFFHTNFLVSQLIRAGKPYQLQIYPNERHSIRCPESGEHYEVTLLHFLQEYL

Dipeptidyl peptidase 8 = Dipeptidyl peptidase 8 (Homo sapiens, UniProt Q6V1X1); experiment: Inhibitory concentration against human dipeptidylpeptidase 8 using FP-TAMRA incubated for 30 min; ni = no inhibition at 20 uM concentration; procedure, shortened: as §1
Chain of Dipeptidyl peptidase 8 (Q6V1X1 whole entry): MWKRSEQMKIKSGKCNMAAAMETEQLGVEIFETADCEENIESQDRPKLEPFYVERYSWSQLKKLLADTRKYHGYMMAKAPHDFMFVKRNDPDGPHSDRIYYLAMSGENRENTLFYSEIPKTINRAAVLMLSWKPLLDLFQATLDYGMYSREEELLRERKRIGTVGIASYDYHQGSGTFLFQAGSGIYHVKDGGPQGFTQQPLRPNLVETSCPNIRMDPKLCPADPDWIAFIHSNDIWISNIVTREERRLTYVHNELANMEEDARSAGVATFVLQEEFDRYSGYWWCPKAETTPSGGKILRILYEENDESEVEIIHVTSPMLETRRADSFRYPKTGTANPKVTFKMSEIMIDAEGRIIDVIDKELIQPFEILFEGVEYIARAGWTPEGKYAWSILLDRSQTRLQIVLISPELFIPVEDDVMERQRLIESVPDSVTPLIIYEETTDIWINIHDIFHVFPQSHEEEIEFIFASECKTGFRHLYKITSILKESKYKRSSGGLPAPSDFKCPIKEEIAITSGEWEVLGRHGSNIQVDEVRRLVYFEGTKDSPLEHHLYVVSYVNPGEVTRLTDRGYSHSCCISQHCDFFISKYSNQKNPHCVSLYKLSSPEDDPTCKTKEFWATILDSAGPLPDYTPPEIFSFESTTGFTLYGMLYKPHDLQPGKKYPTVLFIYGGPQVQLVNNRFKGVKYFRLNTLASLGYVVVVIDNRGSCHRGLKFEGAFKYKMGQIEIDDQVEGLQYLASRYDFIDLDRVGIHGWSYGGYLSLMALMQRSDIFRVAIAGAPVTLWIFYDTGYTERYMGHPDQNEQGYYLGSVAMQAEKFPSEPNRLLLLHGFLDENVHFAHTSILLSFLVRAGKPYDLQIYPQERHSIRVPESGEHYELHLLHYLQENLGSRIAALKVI

Dipeptidyl peptidase 9 [4] = biological target: T3, Dipeptidyl peptidase 9; experiment: Percentage inhibition against human dipeptidylpeptidase 9 using FP-TAMRA incubated for 30 min at 20 uM concentration; procedure, shortened: as §1
Target sequence in this assay (Q86TI2 2-863 limits assumed): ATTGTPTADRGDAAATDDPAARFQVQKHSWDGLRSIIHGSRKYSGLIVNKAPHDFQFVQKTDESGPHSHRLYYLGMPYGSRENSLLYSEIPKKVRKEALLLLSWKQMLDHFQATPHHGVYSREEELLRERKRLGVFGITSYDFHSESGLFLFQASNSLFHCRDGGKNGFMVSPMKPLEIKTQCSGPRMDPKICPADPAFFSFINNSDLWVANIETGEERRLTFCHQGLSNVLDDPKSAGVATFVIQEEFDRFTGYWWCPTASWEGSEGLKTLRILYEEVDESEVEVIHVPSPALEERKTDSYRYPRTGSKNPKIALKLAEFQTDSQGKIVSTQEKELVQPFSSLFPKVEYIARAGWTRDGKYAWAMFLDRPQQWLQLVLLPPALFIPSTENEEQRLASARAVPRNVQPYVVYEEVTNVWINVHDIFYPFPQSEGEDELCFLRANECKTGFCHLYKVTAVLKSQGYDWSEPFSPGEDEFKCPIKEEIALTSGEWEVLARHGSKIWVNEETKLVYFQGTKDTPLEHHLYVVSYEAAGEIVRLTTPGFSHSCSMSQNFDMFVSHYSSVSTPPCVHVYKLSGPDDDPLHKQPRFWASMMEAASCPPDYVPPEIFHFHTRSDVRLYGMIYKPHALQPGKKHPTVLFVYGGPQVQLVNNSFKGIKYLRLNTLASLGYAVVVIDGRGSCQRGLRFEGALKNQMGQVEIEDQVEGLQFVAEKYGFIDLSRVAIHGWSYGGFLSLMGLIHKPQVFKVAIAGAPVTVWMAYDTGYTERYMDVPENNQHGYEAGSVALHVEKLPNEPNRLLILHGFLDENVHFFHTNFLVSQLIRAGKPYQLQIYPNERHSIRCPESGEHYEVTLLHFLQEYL

Dipeptidyl peptidase 4 [5] = biological target: T1, Dipeptidyl peptidase 4; experiment: Percent inhibition against human dipeptidylpeptidase 4 at 33 uM concentration
Target sequence in this assay (P27487 whole entry, looked up): as the sequence (P27487 whole entry) above

SMILES	IC50 (Dipeptidyl peptidase 4 [1])	IC50 (Dipeptidyl peptidase 2)	IC50 (Prolyl endopeptidase FAP)	IC50 (Dipeptidyl peptidase 4 [2])	IC50 (Dipeptidyl peptidase 9 [3])	IC50 (Dipeptidyl peptidase 8)	inhibition (Dipeptidyl peptidase 9 [4])	inhibition (Dipeptidyl peptidase 4 [5])
CCCC[C@@H](NC(=O)[C@@H](N)CCCN)B(O)O	1200 nM	4.7 nM	No inhibition					
CCCCCNC(=O)[C@@H](N)CCN		2600 nM	No inhibition	Not Active	No inhibition	No inhibition		
CCCC[C@H](N)C(=O)N1CCC[C@@H]1B(O)O	4.5 nM	2 nM						
CC(C)[C@H](N)C(=O)N[C@@H](C)B(O)O		160 nM						
CCCC[C@@H](NC(=O)[C@@H]1CCCN1)B(O)O		890 nM	No inhibition	Not Active		No inhibition	35%	
CCCC[C@@H](NC(=O)[C@@H](N)CCC)B(O)O	810 nM	71 nM	No inhibition					
CCCCCNC(=O)[C@@H](N)CCCC		5500 nM	No inhibition		No inhibition	No inhibition		35%
CCCC[C@@H](NC(=O)[C@@H](N)CCCC)B(O)O	370 nM	18 nM	No inhibition					
CCCC[C@@H](NC(=O)[C@@H](N)CC)B(O)O	32000 nM	49 nM	No inhibition					
CCCC[C@@H](NC(=O)[C@@H](N)C(C)C)B(O)O	17000 nM	40 nM	No inhibition					
NCC[C@H](N)C(=O)N1CCC[C@@H]1B(O)O	15 nM	0.72 nM						
CCCC[C@@H](NC(=O)[C@@H](N)CN)B(O)O	2000 nM	8.2 nM	No inhibition			No inhibition		
CCCC[C@@H](NC(=O)[C@H](C)N)B(O)O		220 nM	No inhibition	Not Active			40%	
CCCC[C@@H](NC(=O)[C@@H](N)CCCCN)B(O)O		3.7 nM	No inhibition	Not Active				
CCCC[C@@H](NC(=O)[C@@H](N)CCN)B(O)O		0.48 nM	No inhibition					40%
